The source of these data is ChEMBL document CHEMBL1122986, “Aldosterone antagonists. 1. Synthesis and activities of 6 beta,7 beta:15 beta,16 beta-dimethylene steroidal spirolactones” (J Med Chem, 1985).

The target of assay [1] is T1, Androgen receptor (Rattus norvegicus) (UniProt P15207).
T1 sequence (whole entry): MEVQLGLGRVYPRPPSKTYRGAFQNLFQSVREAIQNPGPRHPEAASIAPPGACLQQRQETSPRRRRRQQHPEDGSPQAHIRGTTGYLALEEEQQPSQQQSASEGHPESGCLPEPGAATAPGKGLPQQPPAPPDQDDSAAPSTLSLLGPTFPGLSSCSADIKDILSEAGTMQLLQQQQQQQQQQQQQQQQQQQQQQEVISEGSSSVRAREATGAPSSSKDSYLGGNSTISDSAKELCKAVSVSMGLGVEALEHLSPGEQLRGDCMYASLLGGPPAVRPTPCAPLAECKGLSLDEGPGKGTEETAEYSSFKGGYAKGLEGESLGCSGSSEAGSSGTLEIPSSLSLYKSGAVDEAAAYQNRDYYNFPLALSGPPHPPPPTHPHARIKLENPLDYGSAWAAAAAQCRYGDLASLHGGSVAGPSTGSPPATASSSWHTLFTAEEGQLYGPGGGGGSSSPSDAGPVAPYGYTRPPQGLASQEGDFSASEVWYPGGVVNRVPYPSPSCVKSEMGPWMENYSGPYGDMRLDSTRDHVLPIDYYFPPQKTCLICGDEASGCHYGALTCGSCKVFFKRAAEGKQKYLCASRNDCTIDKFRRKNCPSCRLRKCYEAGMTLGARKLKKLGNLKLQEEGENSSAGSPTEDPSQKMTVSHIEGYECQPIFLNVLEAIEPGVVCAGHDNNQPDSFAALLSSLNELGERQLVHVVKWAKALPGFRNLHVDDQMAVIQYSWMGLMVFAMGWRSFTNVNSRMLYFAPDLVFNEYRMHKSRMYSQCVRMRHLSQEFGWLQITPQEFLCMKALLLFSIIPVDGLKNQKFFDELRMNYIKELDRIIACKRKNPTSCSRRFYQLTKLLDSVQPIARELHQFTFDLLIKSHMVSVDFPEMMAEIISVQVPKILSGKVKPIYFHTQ

The target of assay [2] is T2, Mineralocorticoid receptor (Rattus norvegicus) (UniProt P22199).
T2 sequence (whole entry): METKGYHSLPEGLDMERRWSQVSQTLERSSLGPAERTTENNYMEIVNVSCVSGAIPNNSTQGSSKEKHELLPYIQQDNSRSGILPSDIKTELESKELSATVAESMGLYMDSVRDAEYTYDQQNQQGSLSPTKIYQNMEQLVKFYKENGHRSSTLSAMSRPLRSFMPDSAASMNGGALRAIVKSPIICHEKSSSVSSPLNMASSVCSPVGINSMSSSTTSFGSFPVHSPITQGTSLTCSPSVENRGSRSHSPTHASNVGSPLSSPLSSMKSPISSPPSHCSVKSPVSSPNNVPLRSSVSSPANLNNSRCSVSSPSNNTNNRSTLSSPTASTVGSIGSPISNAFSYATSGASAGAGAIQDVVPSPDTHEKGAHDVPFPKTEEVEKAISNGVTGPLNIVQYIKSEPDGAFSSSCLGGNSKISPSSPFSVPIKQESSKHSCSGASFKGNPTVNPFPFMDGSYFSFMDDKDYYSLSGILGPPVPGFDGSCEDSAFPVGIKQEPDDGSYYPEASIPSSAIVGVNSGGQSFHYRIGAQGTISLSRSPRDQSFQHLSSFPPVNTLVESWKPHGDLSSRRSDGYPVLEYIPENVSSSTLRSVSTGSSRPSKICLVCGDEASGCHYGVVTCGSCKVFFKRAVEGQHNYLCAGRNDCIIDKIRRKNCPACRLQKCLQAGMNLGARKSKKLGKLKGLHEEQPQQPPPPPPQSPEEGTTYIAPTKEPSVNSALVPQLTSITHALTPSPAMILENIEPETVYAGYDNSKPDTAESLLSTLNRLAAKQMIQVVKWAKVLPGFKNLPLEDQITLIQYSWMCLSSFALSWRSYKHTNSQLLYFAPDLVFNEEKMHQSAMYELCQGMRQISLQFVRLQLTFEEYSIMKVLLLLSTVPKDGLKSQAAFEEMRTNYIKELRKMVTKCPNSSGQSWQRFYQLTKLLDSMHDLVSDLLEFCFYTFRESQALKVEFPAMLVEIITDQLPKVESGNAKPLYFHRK
Briefly: Relative potency as antialdosterone activity compared to spironolactone 1 hr after oral administration. Type of assay: functional, organism-based. The method, boiled down:
(§1)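 Adrenalectomized Wistar rats (140–160 g) were maintained on fluocortolone caproate 1 mg/kg on the day of surgery and fluocortolone 10 mg/kg sc one day before testing. Rats were infused with saline-glucose (0.05% NaCl, 5% glucose) containing aldosterone 50 μg/L at 3 mL/h. Compounds were given orally 1 h before infusion at 6.7, 13.4 and 26.8 mg/kg. Hourly urine Na and K were measured by flame photometry over 10–15 h.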

Assay [3] addresses T3, Progesterone receptor (Oryctolagus cuniculus) (UniProt P06186).
T3 sequence (whole entry): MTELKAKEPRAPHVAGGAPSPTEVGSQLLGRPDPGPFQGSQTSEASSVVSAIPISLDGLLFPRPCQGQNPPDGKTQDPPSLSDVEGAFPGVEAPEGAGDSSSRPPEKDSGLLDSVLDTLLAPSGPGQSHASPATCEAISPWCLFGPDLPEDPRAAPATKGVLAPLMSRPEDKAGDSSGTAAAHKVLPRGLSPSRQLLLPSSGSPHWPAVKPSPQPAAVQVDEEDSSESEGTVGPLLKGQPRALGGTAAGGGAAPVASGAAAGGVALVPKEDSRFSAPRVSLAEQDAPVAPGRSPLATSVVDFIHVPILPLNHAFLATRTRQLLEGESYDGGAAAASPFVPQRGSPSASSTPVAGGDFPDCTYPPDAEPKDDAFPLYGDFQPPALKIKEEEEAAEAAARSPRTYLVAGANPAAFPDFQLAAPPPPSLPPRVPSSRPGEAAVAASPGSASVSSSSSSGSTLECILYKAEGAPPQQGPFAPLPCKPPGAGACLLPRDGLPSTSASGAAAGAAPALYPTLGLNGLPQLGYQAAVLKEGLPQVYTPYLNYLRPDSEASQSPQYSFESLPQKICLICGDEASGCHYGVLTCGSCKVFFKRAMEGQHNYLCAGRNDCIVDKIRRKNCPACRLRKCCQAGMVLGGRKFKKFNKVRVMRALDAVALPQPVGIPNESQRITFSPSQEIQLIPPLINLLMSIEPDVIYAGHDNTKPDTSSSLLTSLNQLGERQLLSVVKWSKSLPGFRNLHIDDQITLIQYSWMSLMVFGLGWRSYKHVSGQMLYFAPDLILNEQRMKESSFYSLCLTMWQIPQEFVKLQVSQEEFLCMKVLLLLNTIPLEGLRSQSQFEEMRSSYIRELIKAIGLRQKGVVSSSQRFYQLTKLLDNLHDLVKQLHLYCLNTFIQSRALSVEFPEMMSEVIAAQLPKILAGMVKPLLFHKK
The experiment in a line: Progestational activity in rabbit at 30.0 mg/kg oral dose. Type of assay: functional, organism-based. Also noted: dose 30 mg/kg. The method, boiled down:
(§2)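 Clauberg test in rabbits after oral administration, run by literature procedures. Doses are listed […], and the read-out is the McPhail index.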

Assay [4] addresses T3, Progesterone receptor (Oryctolagus cuniculus). The experiment in a line: Binding affinity for rat progesterone receptor compared to progesterone; No affinity.
The target of assay [5] is T1, Androgen receptor (Rattus norvegicus). The experiment in a line: Binding affinity for rat androgen receptor compared to dihydrotestosterone; No affinity.
For assay [6], the target named is T3, Progesterone receptor (Oryctolagus cuniculus). Briefly: Binding affinity for rat progesterone receptor compared to progesterone.
The target of assay [7] is T2, Mineralocorticoid receptor (Rattus norvegicus). Briefly: Relative potency as antialdosterone activity compared to spironolactone 1 hr after oral administration; No activity. In kind it is functional, organism-based. The method, boiled down:
as §1

The target is the same in assay [8]. Briefly: Relative potency as antialdosterone activity compared to spironolactone 1 hr after oral administration; NA denotes no activity. In kind it is functional, organism-based. Put shortly: as §1
Assay [9] addresses T3, Progesterone receptor (Oryctolagus cuniculus). The experiment in a line: Progestational activity in rabbit at 3.0 mg/kg oral dose. Type of assay: functional, organism-based. Also noted: dose 3 mg/kg. Put shortly: as §2
Assay [10] shares this target. Briefly: Progestational activity in rabbit at 0.3 mg/kg oral dose. Type of assay: functional, organism-based. Also on record: dose 0.3 mg/kg. Put shortly:
as §2

The target is the same in assay [11]. Briefly: Progestational activity in rabbit at 1.0 mg/kg oral dose. In kind it is functional, organism-based. Also noted: dose 1 mg/kg. The method, boiled down: as §2

Active and inactive are the calls of the source. The calls are words filed in the database; no cut-off is given here.

Consider `C[C@H]1CC(=O)C=C2C3CC3C3C(CCC4(C)C3C3CC3[C@@]43CCC(=O)O3)C21C` (some centres undefined), for which the Competition factor in assay [1] amounted to 70. Also, the MRP in [2] is 100.

The compound `CS[C@H]1CC(=O)C=C2C3CC3C3C(CCC4(C)C3C3CC3[C@@]43CCC(=O)O3)C21C` (some centres undefined) came in with a McPhail index in [3] of 3.8. Also, the Competition factor entry in [4] and in assay [5] was “inactive” in each case. This compound also came in with an MRP in assay [2] of 240.

Turning to `CC12C(=CC(=O)C[C@@H]1S)C1CC1C1C2CCC2(C)C1C1CC1[C@@]21CCC(=O)O1` (some centres undefined), the McPhail index in [3] was 3.5. Moreover, the Competition factor in assay [1] came out at 63; in assay [6] it was 5.8. Besides, in assay [2], the MRP is over 100.

For `CC1=CC2(C)C(=CC1=O)C1CC1C1C2CCC2(C)C1C1CC1[C@@]21CCC(=O)O1` (some centres undefined), the MRP entry in assay [7] was “inactive”. The Competition factor in assay [6] turned out to be 35.

As for `C[C@]12CCC(=O)C=C1[C@@H]1C[C@@H]1[C@H]1[C@@H]3[C@@H]4C[C@@H]4[C@@]4(CCC(=O)O4)[C@@]3(C)CC[C@@H]12`, the Competition factor in [6] turned out to be 2.7. Moreover, the MRP in assay [2] came out at 685.

In the case of `C[C@@H]1CC2(C)C(=CC1=O)C1CC1C1C2CCC2(C)C1C1CC1[C@@]21CCC(=O)O1` (some centres undefined), the Competition factor entry in assay [5] is “inactive”. The compound further displayed a Competition factor in [6] of 105. Moreover, the MRP in [2] was under 100.

Turning to `C=C1CC2(C)C(=CC1=O)C1CC1C1C2CCC2(C)C1C1CC1[C@@]21CCC(=O)O1` (some centres undefined), the MRP entry in [7] is “inactive”. In addition, in assay [5], the Competition factor result is “inactive”. For the same compound, the Competition factor in assay [6] was determined as 18.

For the compound `CC12C(=CC(=O)C[C@@H]1C#N)C1CC1C1C2CCC2(C)C1C1CC1[C@@]21CCC(=O)O1` (some centres undefined), the MRP entry in assay [8] is “inactive”.

With `CC12CCC(=O)C(Cl)=C1C1CC1C1C2CCC2(C)C1C1CC1[C@@]21CCC(=O)O1` (some centres undefined), the MRP entry in assay [7] was “inactive”.

With `CC12C(=CC(=O)[C@@H]3C[C@@H]31)C1CC1C1C2CCC2(C)C1C1CC1[C@@]21CCC(=O)O1` (some centres undefined), the Competition factor was 25 in [1] and 2.1 in [6]. The compound further yielded an MRP in assay [2] of 520.

Consider `CC12C(=CC(=O)CC1O)C1CC1C1C2CCC2(C)C1C1CC1[C@@]21CCC(=O)O1` (some centres undefined), for which the Competition factor result in assay [5] was “inactive”. Also, in assay [6], the Competition factor worked out at 19. In assay [2], the MRP was determined as 45.

Turning to `CC(=O)S[C@@H]1CC2=CC(=O)CC[C@]2(C)[C@H]2CC[C@@]3(C)[C@@H](CC[C@@]34CCC(=O)O4)[C@H]12`, in assay [6], the Competition factor was 21. In addition, the MRP in assay [2] was 100.

With `CC12CCC(=O)C=C1C1CC1C1C2[C@H](O)CC2(C)C1C1CC1[C@@]21CCC(=O)O1` (some centres undefined), the MRP result in assay [7] is “inactive”. In [5], the Competition factor result is “inactive”. Moreover, the Competition factor in [6] is 195.

`CC(=O)S[C@H]1CC(=O)C=C2C3CC3C3C(CCC4(C)C3C3CC3[C@@]43CCC(=O)O3)C21C` (some centres undefined): the Competition factor result in assay [4] was “inactive”. In addition, in assay [2], the MRP stood at 100.

`CC12CCC(=O)C=C1C1CC1C1C2CC(O)C2(C)C1C1CC1[C@@]21CCC(=O)O1` (some centres undefined): the MRP result in assay [7] is “inactive”. Besides, the Competition factor entry in assay [5] was “inactive”. In [6], the Competition factor came out at 25.

As to `CC12C=C(Cl)C(=O)C=C1C1CC1C1C2CCC2(C)C1C1CC1[C@@]21CCC(=O)O1` (some centres undefined), the MRP result in [7] is “inactive”. For the same compound, in assay [6], the Competition factor turned out to be 33.

`CC12C=CC(=O)C=C1C1CC1C1C2CCC2(C)C1C1CC1[C@@]21CCC(=O)O1` (some centres undefined): the McPhail index in assay [9] came out at 2.7; in [10], 1; in [11], 2.2. The Competition factor in assay [1] came to 150; in assay [6], 6.5. The same compound registered an MRP in [2] of 745.

Take `C[C@H]1CC2(C)C(=CC1=O)C1CC1C1C2CCC2(C)C1C1CC1[C@@]21CCC(=O)O1` (some centres undefined): the Competition factor result in [5] is “inactive”. The compound also registered a Competition factor in [6] of 30. The same compound returned an MRP in [2] of 100.
